Results on 2 compounds are retold here after publication PMC12749539 (Scientific Reports, 2025).

Data set [1] concerns Zika virus (ZIKV) MR766 strain. The data set can be described thus: EC50 dose-response in ZIKV-infected Vero cells. Type of data set: cell-based. The conditions noted are these: CC50/EC50, Vero cells. An outline of the steps:
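Vero CCL-81 monolayers were seeded at 1.2 × 10⁶ cells per plate one day before. Serial dilutions of test compound in DMEM (methods: 50–0.2 µM; legend: 0.2–100 µM) were added together with ZIKV MR766 at 100 TCID50/mL. Plates were held 6 days at 37 °C and 5% CO2, with virus and cell controls. Crystal violet read viability. EC50 came from four-parameter logistic fit of triplicate data. SI = CC50/EC50.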

Data set [2] is described as follows: CC50 cytotoxicity in uninfected Vero cells. It counts as cell-based. As to conditions: African green monkey. An outline of the steps:
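Vero CCL-81 cells in DMEM with 10% FBS were seeded at 1.2 × 10⁶ cells per plate one day ahead. Uninfected monolayers were exposed to serial dilutions of test compound in DMEM (50–0.2 µM) for 6 days at 37 °C and 5% CO2. Viability was read by crystal violet staining. CC50 came from four-parameter logistic nonlinear regression of triplicate data, with 95% CIs from log-transformed estimates.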

The test system of data set [3] is ZIKV. The conditions noted are these: read-out: previously reported EC50; anti-ZIKV; cited from earlier work.

For the compound `CCCCC(CC)COC(=O)CC(C(=O)OCC(CC)CCCC)S(=O)(=O)O` (stereo not drawn) [Docusate Sodium], in data set [1], the “selectivity index (SI)” value is 3.49. The midpoint of cytotoxicity in data set [2], the CC50 at 6 days, lay at 8.19 µM.

For `COC1=C[C@]23CCCN2CCc2cc4c(cc2[C@@H]3[C@@H]1O)OCO4` [Cephalotaxine], in data set [3], the EC50 is 40 µM.
